According to ChEMBL document CHEMBL1155883, “5-Alkyl-6-benzyl-2-(2-oxo-2-phenylethylsulfanyl)pyrimidin-4(3H)-ones, a series of anti-HIV-1 agents of the dihydro-alkoxy-benzyl-oxopyrimidine family with peculiar structure-activity relationship profile” (J Med Chem, 2008):

What was measured:
[1] = tested on: Human immunodeficiency virus 1; test: Antiviral activity against HIV1 NL4-3 in human MT4 cells assessed as inhibition of virus-induced cytopathogenicity by MTT assay; type: functional, organism-based; details: Human immunodeficiency virus 1, NL4-3, MT4
In short: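 MT-4 lymphoid cells infected with wild-type HIV-1 NL4-3 in the presence of a range of compound concentrations. Viable cells were counted by MTT colorimetric read-out at day 5 post-infection. EC50 is the concentration giving 50% protection from virus-induced cytopathic effect. Means ± SD from at least two or three experiments.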

[2] = Selectivity index, ratio of CC50 for human MT4 cells to EC50 for HIV1 NL4-3; type: toxicity, cell-based; details: read-out: Ratio CC50/EC50
In short: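 Computed as CC50/EC50. CC50 comes from MTT viability of mock-infected MT-4 cells and EC50 from MTT protection of NL4-3-infected MT-4 cells, both read at day 5.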

[3] = Cytotoxicity against human MT4 cells by MTT assay; type: cell-based
In short: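 Mock-infected MT-4 cells were exposed to a range of compound concentrations. Viability was read by MTT at day 5. CC50 is the concentration that kills 50% of uninfected cells. The top concentration was limited by compound precipitation in culture medium. Means ± SD from at least two or three experiments.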

[4] = tested on: Human immunodeficiency virus 1; test: Antiviral activity against HIV1 isolates with reverse transcriptase Y181C mutation in human MT4 cells assessed as inhibition of virus-induced cytopathogenicity by MTT assay; type: functional, organism-based; details: Human immunodeficiency virus 1, MT4
In short: (§1)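 MT-4 lymphoid cells infected with HIV-1 carrying RT K103N, Y181C or Y188L, in the presence of different drug concentrations. Viable cells counted at day 5 postinfection by MTT colorimetric assay. EC50 is the concentration that inhibits 50% of the HIV-induced cytopathic effect.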

[5] = molecular target: Human immunodeficiency virus type 1 reverse transcriptase (Human immunodeficiency virus 1) (UniProt Q72547)
[6] = tested on: Human immunodeficiency virus 1; test: Resistance index, ratio of ID50 for reverse transcriptase Y181I mutant to IC50 for wild-type HIV1 reverse transcriptase
In short: (§2)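 Recombinant wt and K103N, L100I or Y181I HIV-1 RT (>95% pure), 2-4 nM. RNA-dependent DNA polymerase assay on 0.5 µg poly(rA)/oligo(dT) 10:1 (0.3 µM 3'-OH ends) with 10 µM [3H]-dTTP and 8% final DMSO. Aliquots taken every 2 min. Inhibitor range 0.2-5× ID50, fitted to a noncompetitive model. Fold resistance is mutant ID50 divided by wt ID50.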

[7] = tested on: Human immunodeficiency virus 1; test: Antiviral activity against HIV1 isolates with reverse transcriptase Y188L mutation in human MT4 cells assessed as inhibition of virus-induced cytopathogenicity by MTT assay; type: functional, organism-based; details: Human immunodeficiency virus 1, MT4; in short: as §1
[8] = tested on: Human immunodeficiency virus type 1 reverse transcriptase (Human immunodeficiency virus 1), Q72547 [Y181I]
[9] = tested on: Human immunodeficiency virus 1; test: Antiviral activity against HIV1 isolates with reverse transcriptase K103N mutation in human MT4 cells assessed as inhibition of virus-induced cytopathogenicity by MTT assay; type: functional, organism-based; details: Human immunodeficiency virus 1, MT4; in short: as §1
[10] = tested on: Human immunodeficiency virus type 1 reverse transcriptase (Human immunodeficiency virus 1), Q72547 [K103N]
[11] = tested on: Human immunodeficiency virus 1; test: Resistance index, ratio of EC50 for drug-resistant HIV1 isolate with reverse transcriptase Y181C mutation to EC50 for wild type HIV1 NL4-3; type: functional
In short: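 Fold resistance is the EC50 against the K103N, Y181C or Y188L mutant strain divided by the EC50 against wt NL4-3. Each EC50 is from MT-4 cells infected in the presence of different drug concentrations, with viability read by MTT at day 5 postinfection.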

[12] = tested on: Human immunodeficiency virus type 1 reverse transcriptase (Human immunodeficiency virus 1), Q72547 [L100I]
[13] = tested on: Human immunodeficiency virus 1; test: Resistance index, ratio of ID50 for reverse transcriptase K103N mutant to IC50 for wild-type HIV1 sreverse transcriptase; in short: as §2

| SMILES | EC50 [1] | selectivity ratio [2] | CC50 [3] | EC50 [4] | ID50 [5] | Ratio [6] | EC50 [7] | ID50 [8] | EC50 [9] | ID50 [10] | Ratio EC50 [11] | ID50 [12] | Ratio [13] |
| --- | --- | --- | --- | --- | --- | --- | --- | --- | --- | --- | --- | --- | --- |
| CC(C)c1c(Cc2c(Cl)cccc2Cl)nc(SCC(=O)c2ccc(F)cc2)[nH]c1=O | 64 nM | > 844 | > 54 µM | > 54000 nM | 0.02 µM | 1530 | > 54 µM | 30.6 µM | > 54 µM |  |  |  |  |
| Cc1cc(C)cc(CSc2nc(Cc3c(F)cccc3F)c(C)c(=O)[nH]2)c1 | 14000 nM | > 5 | > 65 µM |  |  |  |  |  |  |  |  |  |  |
| COc1ccc(C(=O)CSc2nc(Cc3c(Cl)cccc3Cl)c(C)c(=O)[nH]2)cc1 | 67 nM | > 836 | > 56 µM | 1200 nM | 0.094 µM | 5 | > 56 µM | 0.46 µM | > 56 µM | > 40 µM | 18 | > 40 µM |  |
| Cc1c(Cc2c(F)cccc2F)nc(SCc2ccc([N+](=O)[O-])cc2)[nH]c1=O | 1200 nM | > 31 | > 37 µM |  |  |  |  |  |  |  |  |  |  |
| O=c1cc(Cc2c(F)cccc2F)nc(SCc2c(F)cccc2F)[nH]1 | 1000 nM | > 66 | > 66 µM |  |  |  |  |  |  |  |  |  |  |
| Cc1ccc(CSc2nc(Cc3c(F)cccc3F)c(C)c(=O)[nH]2)c(C)c1 | 400 nM | > 162 | > 65 µM |  |  |  |  |  |  |  |  |  |  |
| CC(C)c1c(Cc2c(F)cccc2Cl)nc(SCC(=O)c2ccc(F)cc2)[nH]c1=O | 4 nM | > 14000 | > 56 µM | 560 nM | 0.024 µM |  | > 55 µM | > 40 µM | > 56 µM | 40 µM | 140 |  | 1670 |
| O=C(CSc1nc(Cc2c(F)cccc2F)cc(=O)[nH]1)c1ccc([N+](=O)[O-])cc1 | 8400 nM | > 3 | 22 µM |  |  |  |  |  |  |  |  |  |  |
| O=c1cc(Cc2c(F)cccc2F)nc(SCc2ccccc2)[nH]1 | 100 nM | > 730 | > 73 µM |  |  |  |  |  |  |  |  |  |  |
| COc1ccc(C(=O)CSc2nc(Cc3c(Cl)cccc3Cl)cc(=O)[nH]2)cc1 | 1220 nM | > 9 | > 11 µM | > 11000 nM | 0.054 µM | 2 | > 11 µM | 0.11 µM | > 11 µM | 37.5 µM |  | > 40 µM | 694 |
| O=C(CSc1nc(Cc2c(F)cccc2F)cc(=O)[nH]1)c1ccccc1 | 1000 nM | > 67 | > 67 µM |  |  |  |  |  |  |  |  |  |  |
| COc1ccc(C(=O)CSc2nc(Cc3c(F)cccc3F)c(C)c(=O)[nH]2)cc1 | 48 nM | > 1250 | > 60 µM | 650 nM | 0.26 µM | 4 | > 60 µM | 1.17 µM | > 60 µM | 22.7 µM | 13 | > 40 µM | 87 |
| O=c1cc(Cc2c(F)cccc2F)nc(Sc2ccccc2)[nH]1 | 1400 nM | > 54 | > 76 µM |  |  |  |  |  |  |  |  |  |  |
| Cc1c(Cc2c(F)cccc2F)nc(SCc2ccccn2)[nH]c1=O | 10100 nM | > 7 | > 70 µM |  |  |  |  |  |  |  |  |  |  |
| O=C(CSc1nc(Cc2c(F)cccc2F)cc(=O)[nH]1)c1ccc(Cl)cc1 | 9800 nM | > 6 | > 61 µM |  |  |  |  |  |  |  |  |  |  |
| CC(C)Sc1nc(Cc2c(F)cccc2F)cc(=O)[nH]1 | 17 nM | > 4940 | > 84 µM |  |  |  |  |  |  |  |  |  |  |
| Cc1c(Cc2c(F)cccc2F)nc(SCc2ccncc2)[nH]c1=O | 60 nM | > 1170 | > 70 µM |  |  |  |  |  |  |  |  |  |  |
| COc1ccc(C(=O)CSc2nc(Cc3cccc4ccccc34)c(C(C)C)c(=O)[nH]2)cc1 | 30 nM | 6770 | 203 µM |  |  |  |  |  |  |  |  |  |  |
| O=C1Nc2ccc(Cl)cc2[C@@](C#CC2CC2)(C(F)(F)F)O1 [EFAVIRENZ] | 7 nM |  | > 3 µM | 44 nM |  |  |  |  | 0.39 µM |  |  |  |  |
| COc1ccc(C(=O)CSc2nc(Cc3c(F)cccc3Cl)c(C(C)C)c(=O)[nH]2)cc1 | 1 nM | > 11000 | > 11 µM | 160 nM | 0.0007 µM |  | > 11 µM | > 40 µM | > 11 µM | > 40 µM | 160 | > 40 µM |  |
| Cc1c(Cc2c(F)cccc2F)nc(SCc2ccccc2)[nH]c1=O | 130 nM | > 538 | > 70 µM |  |  |  |  |  |  |  |  |  |  |
| O=c1cc(Cc2c(F)cccc2F)nc(SCCc2ccccc2)[nH]1 | 300 nM | > 233 | > 70 µM |  |  |  |  |  |  |  |  |  |  |
| COc1ccc(C(=O)CSc2nc(Cc3c(Cl)cccc3Cl)c(C(C)C)c(=O)[nH]2)cc1 | 0.4 nM | > 35000 | > 14 µM | 230 nM | 0.014 µM | 1220 | > 14 µM | 17.1 µM | > 14 µM | > 40 µM | 575 | > 40 µM |  |
| CC(=O)CSc1nc(Cc2c(F)cccc2F)cc(=O)[nH]1 | 3100 nM | > 26 | > 81 µM |  |  |  |  |  |  |  |  |  |  |
| Cc1c(Cc2c(F)cccc2F)nc(SCc2cccnc2)[nH]c1=O | 5900 nM | > 12 | > 70 µM |  |  |  |  |  |  |  |  |  |  |
| Cc1c(Cc2c(F)cccc2F)nc(SC(C)C)[nH]c1=O | 6 nM | > 12800 | > 77 µM |  |  |  |  |  |  |  |  |  |  |
| O=c1cc(Cc2c(F)cccc2F)nc(SCCCc2ccccc2)[nH]1 | 200 nM | 160 | 32 µM |  |  |  |  |  |  |  |  |  |  |
